# Data as given in ChEMBL document CHEMBL3526129, “Species differences in tissue distribution and enzyme activities of arylacetamide deacetylase in human, rat, and mouse” (Drug Metab Dispos, 2012).
# Key:
# [1] = target: T1, Arylacetamide deacetylase (Homo sapiens, UniProt P22760); test: Inhibition of AADAC in human jejunum microsome
# T1 sequence (P22760 whole entry): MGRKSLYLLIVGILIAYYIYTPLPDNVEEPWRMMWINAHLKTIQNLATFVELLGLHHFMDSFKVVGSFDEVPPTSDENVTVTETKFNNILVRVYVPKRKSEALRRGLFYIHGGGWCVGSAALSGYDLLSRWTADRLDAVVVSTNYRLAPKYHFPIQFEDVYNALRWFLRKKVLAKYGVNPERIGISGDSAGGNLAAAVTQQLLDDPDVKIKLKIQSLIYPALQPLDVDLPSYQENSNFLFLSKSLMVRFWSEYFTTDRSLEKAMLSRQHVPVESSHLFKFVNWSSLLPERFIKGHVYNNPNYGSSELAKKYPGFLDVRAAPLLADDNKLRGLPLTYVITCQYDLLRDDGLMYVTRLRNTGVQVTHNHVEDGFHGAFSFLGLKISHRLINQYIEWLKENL
# Procedure, shortened: (§1)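 Flutamide hydrolysis to FLU-1 by pooled human jejunum (n = 10) or single-donor human renal microsomes at 0.4 mg/ml in 100 mM potassium phosphate (pH 7.4). Flutamide was 0.005–0.75 mM (jejunum) or 0.025–0.75 mM (kidney). Kinetics were fitted to the substrate inhibition equation, combined with Michaelis-Menten for jejunum. Triplicate determinations.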
# [2] = Intrinsic clearance in mouse jejunum microsome at 0.005 to 0.75 mM; type: ADME; conditions: jejunum microsomes
# [3] = Intrinsic clearance in mouse Liver microsome at 0.025 to 0.75 mM; type: ADME; conditions: liver microsomes, read-out: CLH
# Procedure, shortened: (§2)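 Flutamide hydrolysis to FLU-1 in 100 mM potassium phosphate (pH 7.4) with 0.4 mg/ml microsomal protein. Flutamide was 0.025–0.75 mM, or 0.005–0.75 mM for human jejunum. Rodent microsomes were pooled from 3 male SD rats or 5 male C57BL/6J mice. CLint is Vmax/Km, or the initial slope when Km was high; for Hill fits, CLmax. Triplicate determinations.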
# [4] = target: T2, Arylacetamide deacetylase (Mus musculus, UniProt Q99PG0); test: Activity of AADAC in mouse lung microsome; type: ADME; conditions: microsomes
# T2 sequence (Q99PG0 whole entry): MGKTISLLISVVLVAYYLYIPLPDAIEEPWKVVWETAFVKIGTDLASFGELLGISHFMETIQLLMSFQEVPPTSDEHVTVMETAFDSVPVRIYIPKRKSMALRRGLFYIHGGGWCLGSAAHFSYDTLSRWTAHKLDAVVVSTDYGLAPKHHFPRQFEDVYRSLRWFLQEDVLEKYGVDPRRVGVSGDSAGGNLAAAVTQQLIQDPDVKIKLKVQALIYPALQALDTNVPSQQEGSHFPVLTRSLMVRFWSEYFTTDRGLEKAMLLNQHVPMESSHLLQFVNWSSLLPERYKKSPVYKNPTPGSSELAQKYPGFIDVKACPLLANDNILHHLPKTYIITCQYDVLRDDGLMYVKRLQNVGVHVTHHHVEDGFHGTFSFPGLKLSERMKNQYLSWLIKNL
# Procedure, shortened: (§3)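 Hydrolase activity of tissue microsomes in 0.2 ml mixtures of 100 mM potassium phosphate (pH 7.4). Microsomal protein: 0.4 mg/ml for flutamide (0.025–0.75 mM) and phenacetin (0.05–4 mM); 0.5 mg/ml for rifampicin (0.005–1 mM). Products measured were FLU-1, p-phenetidine and 25-deacetylrifampicin, within linear ranges. Three independent experiments.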
# [5] = target: T1, Arylacetamide deacetylase; test: Inhibition of AADAC in human kidney microsome; procedure, shortened: as §1
# [6] = Intrinsic clearance in human Liver microsome at 0.025 to 0.75 mM; type: ADME; conditions: liver microsomes, read-out: CLH; procedure, shortened: as §2
# [7] = Intrinsic clearance in rat Liver microsome at 0.025 to 0.75 mM; type: ADME; conditions: liver microsomes, read-out: CLH; procedure, shortened: as §2
# [8] = target: T1, Arylacetamide deacetylase; test: Activity of AADAC in human liver microsome; type: ADME; conditions: microsomes; procedure, shortened: as §3
# [9] = Intrinsic clearance in human kidney microsome at 0.025 to 0.75 mM; type: ADME; conditions: kidney microsomes; procedure, shortened: as §2
# [10] = Intrinsic clearance in mouse kidney microsome at 0.025 to 0.75 mM; type: ADME; conditions: kidney microsomes; procedure, shortened: as §2
# [11] = Intrinsic clearance in rat lung microsome at 0.025 to 0.75 mM; type: ADME; conditions: lung microsomes; procedure, shortened: as §2
# [12] = Intrinsic clearance in rat kidney microsome at 0.025 to 0.75 mM; type: ADME; conditions: kidney microsomes; procedure, shortened: as §2
# [13] = target: T1, Arylacetamide deacetylase; test: Activity of AADAC in human jejunum microsome; type: ADME; conditions: microsomes; procedure, shortened: as §3
# [14] = Intrinsic clearance in human jejunum microsome at 0.005 to 0.75 mM; type: ADME; conditions: jejunum microsomes; procedure, shortened: as §2
# [15] = target: T1, Arylacetamide deacetylase; test: Activity of AADAC in human kidney microsome; type: ADME; conditions: microsomes; procedure, shortened: as §3
# [16] = Intrinsic clearance in rat jejunum microsome at 0.005 to 0.75 mM; type: ADME; conditions: jejunum microsomes
# [17] = Intrinsic clearance in rat kidney microsome at 0.05 to 4 mM; type: ADME; conditions: kidney microsomes
# Procedure, shortened: (§4)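 Phenacetin hydrolysis by tissue microsomes: 0.05–4 mM phenacetin with 0.4 mg/ml microsomal protein in 100 mM potassium phosphate (pH 7.4). p-Phenetidine formation was read within its linear time range. CLint was Vmax/Km, or the initial slope of velocity vs substrate when Km was high. Triplicate determinations. Human liver pooled (n=50), jejunum pooled (n=10), kidney and lung single donors.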
# [18] = Intrinsic clearance in mouse jejunum microsome at 0.05 to 4 mM; type: ADME; conditions: jejunum microsomes
# [19] = Intrinsic clearance in mouse Liver microsome at 0.05 to 4 mM; type: ADME; conditions: liver microsomes, read-out: CLH; procedure, shortened: as §4
# [20] = Intrinsic clearance in human lung microsome at 0.05 to 4 mM; type: ADME; conditions: microsomes, 4000 µM; procedure, shortened: as §4
# [21] = target: T3, Arylacetamide deacetylase (Rattus norvegicus, UniProt Q9QZH8); test: Ratio Vmax to Km in rat recombinant AADAC; type: ADME
# T3 sequence (Q9QZH8 whole entry): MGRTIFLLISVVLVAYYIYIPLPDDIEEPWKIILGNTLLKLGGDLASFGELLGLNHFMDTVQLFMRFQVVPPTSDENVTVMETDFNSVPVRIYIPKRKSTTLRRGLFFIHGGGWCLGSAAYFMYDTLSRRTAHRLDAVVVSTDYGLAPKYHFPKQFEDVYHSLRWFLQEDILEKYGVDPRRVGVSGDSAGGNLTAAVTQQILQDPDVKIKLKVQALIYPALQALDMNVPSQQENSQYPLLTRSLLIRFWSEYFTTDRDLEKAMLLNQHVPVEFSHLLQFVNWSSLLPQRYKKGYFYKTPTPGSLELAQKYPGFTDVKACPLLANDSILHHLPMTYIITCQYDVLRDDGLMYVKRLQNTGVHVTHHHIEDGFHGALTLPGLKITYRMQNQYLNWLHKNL
# [22] = Intrinsic clearance in rat Liver microsome at 0.05 to 4 mM; type: ADME; conditions: liver microsomes, read-out: CLH; procedure, shortened: as §4
# [23] = Intrinsic clearance in rat lung microsome at 0.05 to 4 mM; type: ADME; conditions: lung microsomes
# [24] = Intrinsic clearance in human jejunum microsome at 0.05 to 4 mM; type: ADME; conditions: jejunum microsomes; procedure, shortened: as §4
# [25] = Intrinsic clearance in rat jejunum microsome at 0.05 to 4 mM; type: ADME; conditions: jejunum microsomes
# [26] = Intrinsic clearance in human kidney microsome at 0.05 to 4 mM; type: ADME; conditions: microsomes, 4000 µM; procedure, shortened: as §4
# [27] = Intrinsic clearance in mouse kidney microsome at 0.05 to 4 mM; type: ADME; conditions: kidney microsomes; procedure, shortened: as §4
# Liver microsome = test: Intrinsic clearance in human Liver microsome at 0.05 to 4 mM; type: ADME; conditions: microsomes, 4000 µM; procedure, shortened: as §4
# [28] = target: T2, Arylacetamide deacetylase; test: Ratio Vmax to Km in mouse recombinant AADAC; type: ADME
# [29] = target: T1, Arylacetamide deacetylase; test: Ratio Vmax to Km in human recombinant AADAC; type: ADME
# [30] = Intrinsic clearance in human jejunum microsome at 0.05 to 1 mM; type: ADME; conditions: jejunum microsomes
# [31] = Intrinsic clearance in mouse Liver microsome at 0.05 to 1 mM; type: ADME; conditions: liver microsomes, read-out: CLH
# [32] = target: T1, Arylacetamide deacetylase; test: Inhibition of human recombinant AADAC
# [33] = target: T1, Arylacetamide deacetylase; test: Inhibition of AADAC in human liver microsome
# [34] = Intrinsic clearance in human Liver microsome at 0.05 to 1 mM; type: ADME; conditions: liver microsomes, read-out: CLH
smiles,measurement,setting,value
CC(C)C(=O)Nc1ccc([N+](=O)[O-])c(C(F)(F)F)c1 [FLUTAMIDE],Ki,[1],14 µM
same,microsomal CLint at up to 750 µM,[2],0.2 µL/min/mg
same,microsomal CLint at up to 750 µM,[3],1.2 µL/min/mg
same,Vmax,[4],0 nmol/min/mg
same,Ki,[5],0.6 µM
same,microsomal CLint at up to 750 µM,[6],1.8 µL/min/mg
same,microsomal CLint at up to 750 µM,[7],1.4 µL/min/mg
same,Vmax,[8],1.9 nmol/min/mg
same,microsomal CLint at up to 750 µM,[9],1.2 µL/min/mg
same,microsomal CLint at up to 750 µM,[10],0.6 µL/min/mg
same,microsomal CLint at up to 750 µM,[11],0.1 µL/min/mg
same,microsomal CLint at up to 750 µM,[12],0.2 µL/min/mg
same,S50,[13],0.2 mM
same,microsomal CLint at up to 750 µM,[14],12.9 µL/min/mg
same,S50,[15],2.1 mM
same,microsomal CLint at up to 750 µM,[16],0.2 µL/min/mg
CCOc1ccc(NC(C)=O)cc1 [PHENACETIN],microsomal CLint at up to 4000 µM,[17],0.1 µL/min/mg
same,microsomal CLint at up to 4000 µM,[18],0.1 µL/min/mg
same,microsomal CLint at up to 4000 µM,[19],1.3 µL/min/mg
same,CL,[20],0.4 µL/min/mg
same,Vmax/Km,[21],2.2 uL/min/U
same,microsomal CLint at up to 4000 µM,[22],0.2 µL/min/mg
same,microsomal CLint at up to 4000 µM,[23],0.1 µL/min/mg
same,microsomal CLint at up to 4000 µM,[24],4 µL/min/mg
same,microsomal CLint at up to 4000 µM,[25],0.1 µL/min/mg
same,CL,[26],0.2 µL/min/mg
same,microsomal CLint at up to 4000 µM,[27],0.4 µL/min/mg
same,CLH,Liver microsome,1.1 µL/min/mg
same,Vmax/Km,[28],5.7 uL/min/U
same,Vmax/Km,[29],3.5 uL/min/U
CO[C@H]1/C=C/O[C@@]2(C)Oc3c(C)c(O)c4c(O)c(c(/C=N/N5CCN(C)CC5)c(O)c4c3C2=O)NC(=O)/C(C)=C\C=C\[C@H](C)[C@H](O)[C@@H](C)[C@@H](O)[C@@H](C)[C@H](OC(C)=O)[C@@H]1C [RIFAMPIN],Ki,[1],700 µM
same,microsomal CLint at up to 1000 µM,[30],0.7 µL/min/mg
same,microsomal CLint at up to 1000 µM,[31],0.2 µL/min/mg
same,Ki,[32],300 µM
same,Ki,[33],200 µM
same,microsomal CLint at up to 1000 µM,[34],0.7 µL/min/mg
